Key:
[1] = melting temperature; fluorescence melt of hairpins on a sequencing array, two-state fit, raised by 9.35 °C to match UV melts; conditions: sodium 0.088 M
Method in brief: (§1)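 Cy3 signals were normalised both to pre-quench Cy3 and to control constructs. They came from library hairpins carrying annealed Cy3 and quencher oligos on a sequenced MiSeq flow cell, imaged in 50 mM Na-HEPES pH 8.0, 25 mM NaCl, in 2.5 °C steps up to 60 °C. Bootstrapped two-state fits gave melting temperature and folding enthalpy, and four replicates were combined by inverse variance. Fitted temperatures were then raised by 9.35 °C to match UV melts.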

[2] = folding enthalpy; higher = less favourable; fluorescence melt of hairpins on a sequencing array, two-state fit; conditions: sodium 0.088 M
Method in brief: as §1

Row | Sequence | Tm [1] [°C] | folding enthalpy [2] [kcal/mol]
1 | GTCGGAGGAAACTCCGGC (.(((((....))))).) | 58.5 | -30.5
2 | GTCGGAGGAAACTTCGGC (.((.((....)).)).) | 38.4 | -24.3
3 | GTCGGCGAAAGCCAGAC ((((((....))).))) | 59.4 | -16.4
4 | GTCGGCGAAAGCCATGAC ((((((....)))..))) | 42.4 | -13.9
5 | GTCGGCGAAAGCCGGGAC ((((((....)))..))) | 44.1 | -8.08
6 | GTCGGCGAAAGCCTAGAC ((((((....)))..))) | 47.1 | -18.1
7 | GTCGGCGAAAGCCTGAC ((((((....))).))) | 56.9 | -15.6
8 | GTCGGCGGAAACGTCGGC (.((.((....)).)).) | 54 | -35.5
9 | GTCGGGGGAAACCCCAAC ((.((((....)))).)) | 38.5 | -16.1
10 | GTCGGGGGAAACCTCGGC (.((.((....)).)).) | 44.9 | -35.4
11 | GTCGGTCGAAAGACTGAC (((.(((....))).))) | 61.2 | -38.1
12 | GTCGGTGGAAACGCTGAC (((.(.(....).).))) | 42.6 | -20
13 | GTCGGTGGAAACGTCGAC ((((..(....)..)))) | 45.3 | -19.7
14 | GTCGTACGAAAGTAGGAC (((.(((....))).))) | 53.7 | -39.7
15 | GTCGTAGGAAACTACGAC (((((((....))))))) | 63.3 | -43.6
16 | GTCGTAGGAAACTACGGC (.(((((....))))).) | 52.8 | -36.3
17 | GTCGTCACGAAAGTGGAC (((..(((....)))))) | 37.5 | -13.3
18 | GTCGTCCGAAAGGAGGAC (((.(((....))).))) | 62 | -40.2
19 | GTCGTCGAAAGACGTGAC ((((((....)))..))) | 39.6 | -10.8
20 | GTCGTCGGAAACAACGAC (((((.(....).))))) | 48.3 | -38
21 | GTCGTCGGAAACGGCGAC ((((.((....)).)))) | 62.3 | -41.9
22 | GTCGTGCGAAAGCATGAC (((.(((....))).))) | 66.3 | -34.8
23 | GTCGTGGGAAACCACGGC (.(((((....))))).) | 59.9 | -40.4

Row | Sequence | Tm [1] [°C] | folding enthalpy [2] [kcal/mol]
24 | GTCGTGGGAAACCGCGAC ((((.((....)).)))) | 60.8 | -48.7
25 | GTCGTTCGAAAGAAGAC (((.(((....)))))) | 35.6 | -21.2
26 | GTCTAACGAAAGTTCGAC (((.(((....))).))) | 43.2 | -28.3
27 | GTCTAAGGAAACCTAGAC (((((.(....).))))) | 34.3 | -25.8
28 | GTCTACCGAAAGGTGAC (((.(((....)))))) | 50.3 | -23.8
29 | GTCTACGAAAGTAAGGAC ((((((....)))..))) | 31.2 | -19.5
30 | GTCTACGAAAGTACGAC ((((((....))).))) | 38.1 | -22.8
31 | GTCTACGAAAGTATGGAC ((((((....)))..))) | 31.3 | -16.3
32 | GTCTACGGAAACGTAGAC (((((((....))))))) | 61 | -46.2
33 | GTCTACTCGAAAGAGGAC (((..(((....)))))) | 32.1 | -14.4
34 | GTCTAGCGAAAGCTGGAC (((.(((....))).))) | 61.6 | -33.7
35 | GTCTAGCGAAAGCTTGAC (((.(((....))).))) | 54.2 | -28.7
36 | GTCTAGGGAAACCCAGAC ((((.((....)).)))) | 40.9 | -30.1
37 | GTCTAGGGAAACCTAGGC (.(((((....))))).) | 46.2 | -24.7
38 | GTCTATCCGAAAGGAGAC (((..(((....)))))) | 31.8 | -16.5
39 | GTCTATGAAAATAGAC ((((((....)))))) | 49.5 | -32.8
40 | GTCTCAGGAAACTAAGAC ((((.((....)).)))) | 24.2 | -11.5
41 | GTCTCAGGAAACTGAGGC (.(((((....))))).) | 51.1 | -37.3
42 | GTCTCCCGAAAGGGCGAC (((.(((....))).))) | 53.2 | -30.8
43 | GTCTCCGAAAGGAATGAC ((((((....)))..))) | 35.2 | -20.7
44 | GTCTCCGAAAGGACGGAC ((((((....)))..))) | 35.7 | -15.7
45 | GTCTCCGAAAGGAGGGAC ((((((....)))..))) | 41.7 | -9.56
46 | GTCTCCGAAAGGATGAC ((((((....))).))) | 48.5 | -25.6

Row | Sequence | Tm [1] [°C] | folding enthalpy [2] [kcal/mol]
47 | GTCTCCGGAAACAGAGAC (((((.(....).))))) | 38.3 | -25.8
48 | GTCTCCTCGAAAGAGGAC (((..(((....)))))) | 32 | -9.88
49 | GTCTCGACGAAAGTCGAC (((..(((....)))))) | 35.1 | -8.21
50 | GTCTCGCGAAAGCGCGAC (((.(((....))).))) | 53 | -27.7
51 | GTCTCGCGAAAGCGGAC (((.(((....)))))) | 53.7 | -16.9
52 | GTCTCGGAAACGAGAC ((((((....)))))) | 64.8 | -44.5
53 | GTCTCGGGAAACCGAAAC ((.((((....)))).)) | 34.7 | -15.4
54 | GTCTCTCCGAAAGGAGAC (((..(((....)))))) | 35.8 | -9.6
55 | GTCTCTCGAAAGAGGAC (((.(((....)))))) | 45.1 | -24.2
56 | GTCTCTCGAAAGAGGGAC (((.(((....))).))) | 55.5 | -36.1
57 | GTCTGACCGAAAGGTGAC (((..(((....)))))) | 38.9 | -19.3
58 | GTCTGACGAAAGTCTGAC (((.(((....))).))) | 57.2 | -34
59 | GTCTGAGCGAAAGCTGAC (((..(((....)))))) | 41.2 | -17.6
60 | GTCTGCGAAAGCAAGAC ((((((....))).))) | 60.5 | -26.3
61 | GTCTGCGAAAGCATAGAC ((((((....)))..))) | 45.9 | -19.9
62 | GTCTGGCGAAAGCCGAC (((.(((....)))))) | 55.8 | -16
63 | GTCTGGGGAAACCCAGAC (((((((....))))))) | 68.5 | -37.6
64 | GTCTGGGGAAACCCGGAC (((.(((....))).))) | 55.5 | -39.6
65 | GTCTGGGGAAACTCAGGC (.(((.(....).))).) | 35.8 | -23.3
66 | GTCTGGGGAAACTCGGAC (((.(.(....).).))) | 37.1 | -28.8
67 | GTCTGTGCGAAAGCAGAC (((..(((....)))))) | 46.4 | -19.5
68 | GTCTGTGGAAACATAGAC ((((.((....)).)))) | 44.5 | -31.2
69 | GTCTGTGGAAACATGGAC (((..((....))..))) | 37.3 | -26.8

Row | Sequence | Tm [1] [°C] | folding enthalpy [2] [kcal/mol]
70 | GTCTGTGGAAACGCAGAC (((((.(....).))))) | 53.8 | -48
71 | GTCTGTGGAAACGTAGAC ((((..(....)..)))) | 37.2 | -23.6
72 | GTCTTAGGAAACTAAGAC (((((((....))))))) | 53.7 | -38.4
73 | GTCTTCCCGAAAGGGGAC (((..(((....)))))) | 35.9 | -12.5
74 | GTCTTCCGAAAGGAGAC (((.(((....)))))) | 47.6 | -23.4
75 | GTCTTCGAAAGAAATGAC ((((((....)))..))) | 25.1 | -9.91
76 | GTCTTCGAAAGAACGGAC ((((((....)))..))) | 30.4 | -14.6
77 | GTCTTCGAAAGAATAGAC ((((((....)))..))) | 30.7 | -19.5
78 | GTCTTCGAAAGAATGAC ((((((....))).))) | 37.9 | -25
79 | GTCTTCGGAAACAAAGAC (((((.(....).))))) | 32.3 | -29.7
80 | GTCTTCGGAAACGAAGAC (((((((....))))))) | 64.8 | -30.5
81 | GTCTTCGGAAACGGAGAC ((((.((....)).)))) | 50.4 | -39.1
82 | GTCTTGAAAAAGAC (((((....))))) | 44.1 | -21.7
83 | GTCTTGCCGAAAGGCGAC (((..(((....)))))) | 38.3 | -10.7
84 | GTCTTGCGAAAGCACGAC (((.(((....))).))) | 52.1 | -41.5
85 | GTCTTGCGAAAGCAGGAC (((.(((....))).))) | 58 | -27.4
86 | GTCTTGTCGAAAGACGAC (((..(((....)))))) | 50.4 | -18.1
87 | GTCTTTCGAAAGAAGAC (((.(((....)))))) | 38.5 | -25.1
88 | GTGAAAGGAAACTTCCAC (((.(((....))).))) | 27.8 | -16.3
89 | GTGAAAGGAAACTTTCGC (.(((((....))))).) | 45.2 | -27.3
90 | GTGAACACGAAAGTGCAC (((..(((....)))))) | 41.2 | -14.1
91 | GTGAACGAAAGTTAACAC ((((((....)))..))) | 35.5 | -19.5

Reference: the array DNA melting data of Ke et al. (doi:10.1101/2024.01.08.574731)
